Screening results: PubChem BioAssay, Broad Institute
PGC1a acetyl inh = PGC1a acetylation modulation, inhibitor mode; 350,000 compounds, 0.17% hits; inhibition, % at 15.6 µM; U2OS PGC1a acetylation, AlphaScreen anti-acetyl-lysine; with virally co-expressed GCN5 acetyltransferase;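 active = every replicate shows inhibition of at least 40%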
Env fusion inh = inhibitors of HIV Env-mediated cell fusion | HeLa-JRFL Env/CEM21 cell fusion, luciferase | inhibition, % at 12.3 µM | 360,000 compounds, 1.1% hits;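 active = mean replicate inhibition score of at least 50 and every replicate individually at or above 50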
EWS-Fli block = inhibitors of EWS/Fli oncoprotein transcriptional activity; A673 NR0B1-luciferase reporter, viability-normalised; inhibition, % at 12.6 µM; AID 651661; 350,000 compounds, 0.67% hits;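 active = mean inhibition of at least 50% after viability correction, with every replicate also passing that limit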;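 note: firefly luciferase signal divided by Alamar Blue viability fluorescence both relative to DMSO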
FN deposit inh = fibronectin deposition inhibition | AH1F fibroblasts, Alexa488-fibronectin deposition fluorescence, overnight | inhibition, % at 12.6 µM | 350,000 compounds, 0.086% hits;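 active = mean inhibition across replicates of 30% or more, regardless of how many single replicates reach that level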
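Measured by – fluorescence 485/525 nm · System – AH1F fibroblast monolayer, labelled fibronectin deposition · Amount – 10000 cells per well · Buffer or medium – serum-reduced DMEM (2% serum) · Doses – single dose, pinned · Also added – fluorescent fibronectin at 24 nM final · Schedule – 1 h cell attachment, overnight exposure to compound and label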
PAX8 reporter = PAX8 transcriptional activity inhibition; RMG-I TPO-luciferase reporter, SteadyGlo, 24 h; inhibition, % at 12.6 µM; 360,000 compounds, 1.2% hits; AID 652154;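 active = mean replicate inhibition at least 60% with every replicate also reaching 60%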;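 note: luciferase light reporting Pax8 driven TPO promoter activity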
CFTR F508del cor = CFTR F508del correction in bronchial cells; CFBE cells, YFP halide quenching; stimulated with forskolin plus potentiator P3; % fluorescence drop versus neutral controls; activity (quench increase), % at 7.58 µM; 350,000 compounds, 0.36% hits;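 active = mean added fluorescence quench of at least 8% versus neutral control, with both replicates also reaching 8%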;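 note: cells transiently co-express mutant CFTR-F508del with the halide-sensitive YFP; corrector assay measuring rescue of mutant channel to the surface after 24 h compound exposure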
Each line names hits and unclear results; the compound was inactive in the other large screens; ! = not active in a repeat; [ ] = another dose, or the depositor's remark. The list is not random: actives were taken first. Their share in the collection is about 2.3%.

COc1cc(/C=C/C(=O)NNC(=O)c2cccc(S(=O)(=O)N(C)C)c2)cc(OC)c1OC	none (no result: PGC1a acetyl inh)
O=C(Cc1ccccc1)c1ccccc1C(=O)N1CCCCC1	PAX8 reporter 108
COc1ccc(C(C(=O)NC(C)(C)C)N(Cc2ccco2)C(=O)CCC(=O)Nc2cc(C)on2)cc1 (stereo unspecified)	none (no result: PGC1a acetyl inh, EWS-Fli block, CFTR F508del cor)
N#C[C@@H]1[C@@H](c2ccc(C#Cc3ccc(F)cc3)cc2)[C@H](CO)N1C(=O)C1CCCC1	none
COc1ccc(NC(=O)Nc2ccc3c(c2)C(=O)N([C@@H](C)CO)C[C@H](C)[C@H](CN(C)S(=O)(=O)c2ccc(Cl)cc2)O3)cc1	Env fusion inh 66[16.7 µM] (no result: FN deposit inh, PAX8 reporter)
CCOC(=O)c1cnc(COc2ccc(OC)cc2)[nH]c1=O	CFTR F508del cor 53 (no result: PGC1a acetyl inh)
COc1ccc(CN(CCN(C)C)c2ccccn2)cc1	PAX8 reporter 83!
O=S(=O)(c1ccc2c(c1)OCCO2)N1CCC(c2nc3ccc(Cl)cc3[nH]2)CC1	Env fusion inh 55 (no result: EWS-Fli block, PAX8 reporter, CFTR F508del cor)
CC(C)=NNc1ncnc2nc[nH]c12	PAX8 reporter 70 (no result: CFTR F508del cor)
COC(=O)C[C@@H]1C[C@@H]2c3cc(NS(=O)(=O)c4cccc(OC)c4)ccc3O[C@@H]2[C@@H](CO)O1	none (no result: FN deposit inh)
C[C@@H]1CN([C@H](C)CO)C(=O)c2cc(NC(=O)c3ccccc3)ccc2O[C@@H](C)CCCCO[C@H]1CN(C)Cc1ccc2c(c1)OCO2	none (no result: FN deposit inh)
COc1ccc(NC(=O)Nc2ccc3c(c2)C(=O)N([C@H](C)CO)C[C@@H](C)[C@H](CN(C)S(=O)(=O)c2ccc(C)cc2)O3)cc1	none (no result: FN deposit inh)
O=C(c1cc(-c2ccccc2Cl)nc2ccccc12)N1CCN(c2ccccc2O)CC1	none (no result: PGC1a acetyl inh, Env fusion inh)
C[C@@H]1CCCCO[C@@H](CN(C)Cc2ccc(C(F)(F)F)cc2)[C@H](C)CN([C@H](C)CO)C(=O)c2cc(NS(=O)(=O)c3ccccc3)ccc2O1	PAX8 reporter 92
C[C@H](CO)N1C[C@H](C)[C@H](CN(C)C(=O)C2CCCCC2)OCCCC[C@H](C)Oc2ccc(NC(=O)Nc3ccc4c(c3)OCO4)cc2C1=O	Env fusion inh 78[16.7 µM] (no result: FN deposit inh, PAX8 reporter)
CCCNC(=O)Nc1ccc2c(c1)C(=O)N(C)C[C@H](OC)[C@@H](C)CN(Cc1cncnc1)[C@H](C)CO2	none (no result: Env fusion inh, PAX8 reporter)
Clc1ccc(-n2nnnc2-c2cnc(-c3ccncc3)nc2-c2cccs2)cc1	none (no result: PGC1a acetyl inh, EWS-Fli block, FN deposit inh, PAX8 reporter, CFTR F508del cor)
C[C@@H]1CN([C@H](C)CO)C(=O)c2cc(NS(=O)(=O)c3cccs3)ccc2O[C@H]1CN(C)C(=O)Nc1ccccc1	none (no result: FN deposit inh)
S=C(NN=C1CCCCC1=NNC(=S)N1CCOCC1)N1CCOCC1	Env fusion inh 67 (no result: PGC1a acetyl inh)
CC(=O)c1ccc(OCC(O)Cn2nnc3ccccc32)cc1 (stereo unspecified)	none (no result: Env fusion inh, FN deposit inh, PAX8 reporter)
C#CCN(C[C@@H]1[C@@H](OC(=O)Nc2cccs2)[C@@H](OC(=O)Nc2cccs2)Cn2c(=O)ccc(=O)n21)S(=O)(=O)c1ccc(C)cc1	PGC1a acetyl inh inconclusive, EWS-Fli block inconclusive, PAX8 reporter 113 (no result: Env fusion inh)
C[C@@H]1CCCCO[C@H](CN(C)Cc2ccncc2)[C@H](C)CN([C@@H](C)CO)C(=O)c2cc(NC(=O)c3ccccc3)ccc2O1	EWS-Fli block 58, PAX8 reporter 70
COCCNC(=O)[C@@H]1[C@@H](CO)[C@@H]2Cn3c(ccc(-c4ccccc4OC)c3=O)[C@@H]2N1C(=O)C1CCC1	none (no result: PGC1a acetyl inh, Env fusion inh, FN deposit inh)
COC(=O)C[C@@H]1CC[C@@H]2[C@@H](COc3ccc(NC(=O)c4ccc(F)c(F)c4)cc3C(=O)N2C)O1	none
Cc1ccc(-c2cnc3c(c2)C(=O)N([C@H](C)CO)C[C@@H](C)[C@@H](CN(C)C)O3)cc1	none (no result: PAX8 reporter)
COc1ccc(S(=O)(=O)N2CCC3(CC2)CN(C(=O)c2cccnc2)[C@H](CO)c2c3c3ccc(OC)cc3n2C)cc1	none (no result: Env fusion inh, FN deposit inh, PAX8 reporter)
Cc1ccc(O)c(Nc2c3ccccc3nc3ccccc23)c1	none
COc1cccc(S(=O)(=O)N(C)C[C@H]2Oc3cc(C4=CCCC4)ccc3S(=O)(=O)N([C@H](C)CO)C[C@@H]2C)c1	Env fusion inh 63[16.7 µM]
CC(C)CC#Cc1ccc2c(c1)O[C@@H](CN(C)S(=O)(=O)c1ccc(F)cc1)[C@H](C)CN([C@H](C)CO)S2(=O)=O	PAX8 reporter 67.5
C#CCN(C[C@@H]1[C@@H](OC(=O)NC2CCCC2)[C@@H](OC(=O)NC2CCCC2)Cn2c(=O)ccc(=O)n21)S(=O)(=O)c1ccc(C)cc1	EWS-Fli block 68, PAX8 reporter 96
C[C@@H]1CN([C@H](C)CO)C(=O)c2cc(/C=C/c3ccccc3)cnc2O[C@H]1CN(C)C(=O)c1cnccn1	none (no result: PAX8 reporter)
Cc1ccc(C)c(C(=O)CCC(=O)N2CCN(c3cccc(C(F)(F)F)c3)CC2)c1	none (no result: Env fusion inh)
COc1ccc2[nH]c3c(=O)n(/N=C/c4ccc(OC)c(CN5CCCC5)c4)c(C)nc3c2c1	none
